# Compound activity from PubChem.
# Most compounds without a hit are left out; they make up all but 2.8% or so of the library.
# EP2 modulator = modulators of human EP2 prostaglandin E2 receptor | P43116 | EP2-expressing cells, cAMP HTRF FRET, PGE2 co-stimulation | induction, % at 25 µM | hit rate 0.83% among 260,000;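 active = compounds whose cAMP rise, as percent of the full-agonist control response, exceeds 60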;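 note: rat C6 glioma line stably carrying human EP2 under a CMV promoter; the protocol text gives 20 µM as final concentration; 100% = response of wells given 1 µM PGE2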
# PGE2 EP2 inh = EP2 receptor (human) inhibition | P43116 | AID 1422 | inhibition, % at 25 µM | C6 glioma cells expressing human EP2, cAMP TR-FRET; cells stimulated with saturating PGE2 | hit rate 0.52% among 260,000;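 active = percent inhibition above 40 after rounding to a whole number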;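 note: rat C6 glioma host cells with rolipram phosphodiesterase inhibitor present; the protocol text gives 20 µM as final concentration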
# NPY-Y2 PAM-ag = potentiates or activates human NPY-Y2 receptor. P49146. cells expressing NPY-Y2, potentiator/agonist read-out. activation, % at 3.6 µM. hit rate 0.45% among 220,000; in the data active = activation above about 27%;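 note: cells stimulated with NPY near EC25 plus isoproterenol at EC100; 0% = vehicle plus submaximal agonist and 100% = vehicle plus saturating agonist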
# NPY1 pot ag = human NPY-Y1 potentiation or agonism, primary screen; activation, % at 3.6 µM; P25929; AID 1304; hit rate 0.37% among 220,000; NPY-Y1 expressing cells, potentiator/agonist activation; in the data active = activation above about 33%, passing the limit was not always enough;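 note: cells stimulated with NPY at EC10 then isoproterenol at EC100; 0% = low agonist plus stimulus and 100% = saturating agonist plus stimulus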
# Target sequence (P25929 whole entry, looked up): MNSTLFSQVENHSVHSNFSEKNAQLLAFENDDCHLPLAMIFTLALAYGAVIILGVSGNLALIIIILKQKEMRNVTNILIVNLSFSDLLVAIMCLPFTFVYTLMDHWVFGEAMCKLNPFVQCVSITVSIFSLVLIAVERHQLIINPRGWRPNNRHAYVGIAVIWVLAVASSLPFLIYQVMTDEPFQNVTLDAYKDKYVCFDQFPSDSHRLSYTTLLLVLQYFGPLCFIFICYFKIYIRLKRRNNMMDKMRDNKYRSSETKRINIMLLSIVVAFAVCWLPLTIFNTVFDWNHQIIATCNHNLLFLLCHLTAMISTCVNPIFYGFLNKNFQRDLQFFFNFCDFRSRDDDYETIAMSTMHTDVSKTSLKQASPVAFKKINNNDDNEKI
# NPY-Y1 antag = antagonists of human neuropeptide Y receptor Y1. P25929. HEK293-CNG Y1 cells, membrane potential fluorescence; NPY at EC95, then isoproterenol. inhibition, % at 3.6 µM. hit rate 1% among 200,000;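 active = inhibition above the campaign mean inhibition of all tested compounds plus 3 SD, cut at about 20% in these data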;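 note: 0% = DMSO wells given NPY plus isoproterenol and 100% = isoproterenol alone without NPY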
#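 Material: HEK293 cells co-expressing NPY Y1 receptor and cyclic-nucleotide gated channel. Timing: compound incubation 1 h at room temperature, readout 45 min post-stimulation. Signal: fluorescence, membrane potential probe.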
# NPY-Y2 antag = blocks the human neuropeptide Y Y2 receptor; P49146; NPY-Y2 expressing cells, antagonist mode; inhibition, % at 2.7 µM; AID 793; hit rate 0.99% among 140,000; in the data active = inhibition above about 17%;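 note: 0% = vehicle with agonist challenge and 100% = reference antagonist with challenge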
# * hit, by the source's call; nt = no result shown; ! = repeats disagree.
SMILES,EP2 modulator,PGE2 EP2 inh,NPY-Y2 PAM-ag,NPY1 pot ag,NPY-Y1 antag,NPY-Y2 antag
CC(C)(C)NS(=O)(=O)c1ccc(NS(=O)(=O)c2ccc(F)cc2)cc1,20.2,11.6,90.2*,-0.9,5.0,1.3
CCc1n[nH]c(=S)n1/N=C/c1ccc2c(c1)OCO2,21.8,9.0,-14.7,-5.5,4.8,4.0
O=C1c2cccc(O)c2C(=O)c2c(O[C@@H]3O[C@H](CO)[C@@H](O)[C@H](O)[C@H]3O)cccc21,-16.9,52.4*,nt,nt,nt,nt
CCOC(=O)c1c(NC(C)=O)sc2c(OCCN(CC)CC)c(Br)ccc12,-16.2,2.9,-38.4,-75.1,9.6,nt
Cc1ccc2[nH]c(=O)c(CN(C3CCCCC3)C(c3nnnn3Cc3ccco3)C(C)C)cc2c1 (centres undefined),18.7,8.8,nt,nt,nt,nt
CC(C)C(=O)N1CCN(c2ccc(NC(=O)c3ccc([N+](=O)[O-])o3)cc2Cl)CC1,-45.6,115.8*,-30.9,-13.8,0.6,nt
CC(=O)N1c2ccc(NC(=O)c3cc4c([nH]c3=O)CCCCC4)cc2CC1C (centres undefined),-46.1,10.6,nt,nt,nt,nt
CN1C(=O)/C(=C2\SC(=S)N(CCCCCC(=O)O)C2=O)c2ccccc21,74.8*,5.4,-0.8,1.0,nt,nt
CC1=NNC(=S)NCCCN2CCN(CCCNC(=S)NN=C(C)C=NNC(=S)NCCCN3CCN(CCCNC(=S)NN=C1)CC3)CC2,55.9,44.9*,nt,nt,nt,nt
CCOC(=O)C1=C(N)N2C(=O)C(C)SC2=C(C(=O)OCC)C1c1ccccc1 (centres undefined),62.3*,8.6,14.3,-27.4,-0.2,0.9
Cc1cc2cc(C(c3nnnn3C(C)(C)C)N3CCc4ccccc43)c(=O)[nH]c2cc1C (centres undefined),45.7,12.2,nt,nt,nt,nt
COC(=O)c1cc2sccc2n1Cc1ccc(C)cc1,63.9*,4.5,-11.1,-28.7,5.0,7.8
C=CCn1c(SC(C)C(=O)NCc2ccc3c(c2)OCO3)nnc1C1CCCCC1 (centres undefined),1.6,-1.7,-14.9,-9.8,27.6*,20.1*
Cc1cc2cc(C(c3nnnn3C3CCCCC3)N3CCc4ccccc43)c(=O)[nH]c2cc1C (centres undefined),76.1*,13.3,nt,nt,nt,nt
CCOC(=O)c1c(C)n(C)c2cc(Br)c(OC)cc12,57.3,5.4,-8.9,-14.1,8.2,nt
COc1cc(/C=N/NC(=O)CSc2cc(C)c(Br)cc2C)ccc1O,-32.7,41.5*,-15.3,4.7,0.7,2.8
COc1ccc(C(=O)CSc2nc3c(C)c(C)ccc3cc2C#N)cc1OC,33.3,50.2*,nt,nt,nt,nt
CCC(=O)N1CCCc2cc(C(O)CN3CCC(C(F)(F)F)CC3)ccc21 (centres undefined),-47.0,3.3,nt,nt,nt,nt
CCc1nn(CC(=O)NCC2CC2)c(=O)c2cc3occc3n12,-24.2,6.1,nt,nt,nt,nt
COc1cccc(NC(=O)CSc2nc3ccc(OC)cc3cc2C#N)c1,38.3,22.1,nt,nt,nt,nt
CN(C)CCOC(c1ccccc1)c1ccccc1 (tested in a mixture with another compound),-7.7,18.6,-8.4,9.9,1.9,3.2
COC(=O)CN1C(c2ccc(OC)cc2)=Nc2ccc(Cl)cc2C1c1ccccc1 (centres undefined),5.9,11.2,-9.3,-7.0,24.6*,22.9*
Nc1ncnc2nc[nH]c12.Nc1ncnc2nc[nH]c12.[Cl][Pt]([Cl])([Cl])[Cl],19.2,46.6*,nt,nt,nt,nt
COC(=O)c1cc(OC)c(OC)cc1NC(=O)c1cc(-c2ccccc2)nc2ccccc12,51.4,nt,-4.8,-1.0,2.6,1.9
O=C(NC1CCCCC1)C(c1ccncc1)N(C(=O)c1csnn1)C1CC1 (centres undefined),-150.3,6.6,nt,nt,nt,nt
SMILES,EP2 modulator,PGE2 EP2 inh,NPY-Y2 PAM-ag,NPY1 pot ag,NPY-Y1 antag,NPY-Y2 antag
O=C(c1ccccc1)c1ccccc1NC(=O)C1CCCN1Cc1ccccc1 (centres undefined),72.8*,7.1,-13.2,-5.2,nt,nt
O=C1CCC(/C=C/c2ccccc2)=NN1Cc1ccccc1,-57.7,3.0,-19.4,-20.4,10.4,nt
Cc1c(N/N=C(\C#N)C(=O)c2ccc(Cl)cc2)c(=O)n(-c2ccccc2)n1C,-0.3,10.6,-13.3,-3.7,2.8,2.2
Cc1cccc(NC(=O)COc2ccc(Cl)cc2Cl)n1,-2.1,10.7,nt,nt,nt,nt
Clc1cccc(Nc2nc(-c3ccncc3)cs2)c1,-45.3,11.1,50.7*,45.5*,-18.1,nt
Cc1cc2ccccc2n2c(=O)n(CCNC(=O)c3ccnn3C)nc12,-16.9,6.0,nt,nt,nt,nt
O=C(Cc1cccs1)N(c1ccc(F)cc1)C1(C(=O)NC2CCCCC2)CCCC1,46.7,8.3,4.8,-20.6,11.0,9.8
COc1ccc(O[C@H]2C=C[C@@H](c3ccccc3)O[C@@H]2CO/N=C(\C)CCN2CCCCc3nc(C)c(C)cc32)cc1,25.4,nt,-8.5,-29.6,21.8*,21.4*
COc1ccc(-c2nnc3ccc(SCC(=O)Nc4nccs4)nn23)cc1OC,-8.2,4.8,9.3,0.6,9.3,7.6
CCC1=NN(C(=O)COc2ccc(C#N)cc2)C(O)(C(F)(F)F)C1 (centres undefined),-76.0,13.7,nt,nt,nt,nt
CCCOc1cc2oc(=O)c3c(c2cc1Cl)CCC3,-26.7,11.5,nt,nt,nt,nt
Cc1ccc2[nH]c(=O)c(CN(Cc3ccccc3)Cc3nnnn3C3CCCC3)cc2c1,57.0,8.7,5.5,13.9,0.6,1.9
Cc1ccc2nc(SC(C)C(=O)N3CCCC3)[nH]c2c1 (centres undefined),3.3,15.6,1.9,-9.9,4.3,0.5
CN(C)CCN(Cc1cccs1)Cc1n[nH]nc1-c1ccccc1,-2.7,5.1,nt,nt,nt,nt
COc1cc(NS(=O)(=O)c2ccc(NC(=S)NC(=O)c3sc4cc(F)ccc4c3Cl)cc2)nc(OC)n1,-2.9,95.5*,2.6,-6.7,3.3,2.5
Cc1c(Cl)c(S(N)(=O)=O)cc(S(N)(=O)=O)c1NC(=O)c1ccc(Cl)cc1,35.7,44.6*,nt,nt,nt,nt
Cc1ccc2[nH]c(=O)c(CN(Cc3nnnn3Cc3ccc(F)cc3)CC3CCCO3)cc2c1 (centres undefined),-18.1,16.6,nt,nt,nt,nt
CCOC(=O)C1(CCOc2ccccc2)CCN(Cc2ccc3c(c2)OCCO3)CC1,-25.3,3.3,-41.0,-19.9,20.6*,nt
COC(=O)[C@@]1(Cc2ccc(F)cc2)[C@H]2c3cc(C(=O)N(C)C)n(Cc4ccc(OC)c(OC)c4)c3C[C@H]2CN1C(=O)c1ccccc1,12.4,-0.4,-1.0,16.9,6.6,8.2
N#C/C(C(N)=O)=c1/ccc2c(c1)N1C3=C(CCCC3)CC3CCCCC31N=2 (centres undefined),26.5,10.6,47.0*,51.0*,-26.6,-13.3
COc1ccc2cc(C)c3nnc(SCC(=O)c4cccs4)n3c2c1,-49.4,8.8,nt,nt,nt,nt
CN(C)CCOC(c1ccccc1)c1ccccc1,20.3,7.0,101.3*!,107.5*!,0.9,2.5
NC(=O)NC(=O)COC(=O)c1ccccc1OCc1ccc(F)cc1,-0.5,8.5,-0.1,14.7,nt,nt
CC(C)(C)OC(=O)N1CC=C2C(C#N)=C(N)C(C#N)(C#N)C(c3ccc4c(c3)OCO4)C2C1 (centres undefined),14.9,40.3*,nt,nt,nt,nt
